# Assay outcomes: PubChem, several laboratories
# In the library only some 1.4% were active in any assay of this set; here they are far more common.
# KLK5 inh – blocks human kallikrein 5 protease activity; Q9Y337; recombinant hK5, fluorogenic AMC substrate cleavage; inhibition, % at 5 µM; hit rate 0.59% among 210,000; AID 873;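 active means inhibition of 40% or more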;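 further: 0% = enzyme controls without compound and 100% = no-enzyme blanks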
# Target sequence (Q9Y337 67-293 limits assumed): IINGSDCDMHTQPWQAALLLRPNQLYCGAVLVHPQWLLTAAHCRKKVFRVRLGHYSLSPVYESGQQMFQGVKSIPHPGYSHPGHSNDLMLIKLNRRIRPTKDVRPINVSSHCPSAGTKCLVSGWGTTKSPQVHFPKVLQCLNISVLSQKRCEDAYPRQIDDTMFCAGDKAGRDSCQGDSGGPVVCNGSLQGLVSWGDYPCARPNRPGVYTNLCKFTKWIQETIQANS
# FXIIa inh 1536 – blocks human coagulation factor XIIa protease activity. purified FXIIa, Boc-QGR-AMC fluorogenic substrate, 2 h. inhibition, % at 5 µM. hit rate 0.3% among 220,000. AID 800; in the data active means inhibition above about 40%;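 further: 0% = enzyme with no compound and 100% = blank without enzyme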
# FXIa inh 1536 – factor XIa (human) inhibition | hit rate 0.14% among 220,000 | P03951 | purified FXIa, Boc-Glu-Ala-Arg-AMC fluorogenic substrate | inhibition, % at 5 µM;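 active means inhibition of at least 40%; inactive means inhibition below 40%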;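 further: fluorescence of freed AMC excited at 355 nm; 0% = enzyme without compound and 100% = no enzyme blank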
# m-calpain inh – inhibitors of pig calpain II | purified calpain II, fluorogenic peptide substrate, 30 min | inhibition, % at 16 µM | hit rate 0.37% among 220,000 | AID 1236;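 active means inhibition above about 50%, limit read from the data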
# thrombin 1536 – blocks human thrombin protease activity | P00734 | alpha-thrombin, Boc-VPR-AMC fluorogenic substrate cleavage | inhibition, % at 5 µM | hit rate 0.26% among 220,000 | AID 1046;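 active means inhibition at or above 40%; inactive means inhibition below 40%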;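 further: 0% = enzyme with no compound and 100% = wells without enzyme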
#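 Material: human alpha-thrombin protein; Also added: Boc-VPR-AMC substrate, 15 µM final; Timing: enzyme reaction carried out at room temperature; Signal: fluorescence, ex 355 nm, em 460 nm; Measure: % inhibition of thrombin; Controls: enzyme without compound as high, wells lacking enzyme as low.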
# The depositor's hits bear a star; nt = no result given.
SMILES,KLK5 inh,FXIIa inh 1536,FXIa inh 1536,m-calpain inh,thrombin 1536
O=C(O)c1cccc(N2CCCC2=O)c1,10,17,17,2,-2
CC1SC(=NC(=O)C(C)N2C(=O)c3ccccc3C2=O)NC1=O (configuration not stated),-3,20,12,-2,4
N=c1n(Cc2ccc(Cl)cc2)c2ccccc2n1CC(O)COc1ccccc1 (configuration not stated),-2,3,-2,35,-5
COc1cccc2cc(C(=O)NCC3CCCO3)c(=O)oc12 (configuration not stated),44*,17,14,-30,104*
Cc1ccc(C(CC(=O)NCCCN(C)C)c2ccc(OC(C)C)cc2)cc1 (configuration not stated),20,63*,16,21,3
Cc1ccc(/C=N/NC(=O)c2ccoc2C)s1,-8,6,-6,15,-6
COc1ccc(S(=O)(=O)n2nc(OC(=O)c3ccncc3)cc2N)cc1,1,7,2,-13,1
CCCc1ccccc1OCCNC(=O)c1cc(=O)n(C)c(=O)n1C,-24,-2,0,-19,-4
CC(C)C(NC(=O)C(Cc1ccccc1)NC(=O)OCc1ccccc1)C(=O)O (configuration not stated),21,24,47*,8,3
COC(=O)c1ccccc1NC(=O)CN(C)S(=O)(=O)c1ccc(OC)cc1,-3,10,2,20,1
O=C(c1cccc(COc2ccc(Cl)cc2Cl)c1)N1CCN(c2ccccn2)CC1,-6,-2,-6,70*,-6
CCOC(=O)C(NC(C)=O)(Nc1ccc(S(N)(=O)=O)cc1)C(F)(F)F (configuration not stated),11,0,-8,17,-10
Cc1ncc([N+](=O)[O-])n1Cc1cccc(F)c1,-3,9,-2,-8,-9
O=C(CSc1nnnn1-c1ccc2c(c1)OCCO2)OC1CCCCC1,-29,0,-7,71*,-3
Cc1ccc2nc(NC(=O)C3CCN(S(=O)(=O)c4cccc5nsnc45)CC3)sc2c1,32,10,16,4,21
S=C(Nc1ccccc1Oc1ccccc1)Nc1cccc(Cl)c1Cl,1,10,10,55*,-1
CC(O)[C@@H](C(=O)N1CCNCC1)n1cc(CCCCN)nn1 (some centres not stated),-1,5,-2,9,-3
Cc1ccc(Cl)cc1N1CCN(C(=O)COc2ccc(S(=O)(=O)NC(C)C)cc2)CC1,46*,22,17,-12,20
CCN(CC)C(=O)CN1CCN(c2ncccn2)CC1,64*,10,4,4,33
Cn1nc(C(F)(F)F)c(-c2ccccc2)c1NC(=O)CSCC(=O)O,-3,6,2,-3,-3
C1=C(c2ccccc2)CCN(c2nc3ccccc3n3cnnc23)C1,41*,4,-1,-18,-6
Cn1c(SCC(=O)N2CCc3ccccc3C2)nnc1-c1ccncc1,-11,14,-15,-12,3
CCCCCCCC(=O)NN=C1CCN(Cc2ccccc2)CC1,-5,-1,1,28,-1
CSc1nc(-c2ccccc2)nn1S(=O)(=O)c1ccc(Cl)cc1,10,14,-19,13,1
C=CCSC(=C(C#N)C#N)c1cc2c([nH]1)CCCC2,9,17,3,-31,4
SMILES,KLK5 inh,FXIIa inh 1536,FXIa inh 1536,m-calpain inh,thrombin 1536
Cc1ccc(C(=O)Nc2ccc(Cl)cn2)cc1S(=O)(=O)N1CCOCC1,41*,23,2,16,19
S=C(NCCc1ccccc1)NC1CC2CCC(C1)N2Cc1ccccc1 (configuration not stated),-1,1,-5,14,-10
CCOc1cc(/C=C(/NC(C)=O)C(=O)O)cc(Cl)c1OCc1cccc(Br)c1,-7,1,-4,2,-7
N#Cc1nc(-c2ccccc2F)oc1NCc1ccccc1,42*,15,16,-442,14
COc1cccc(C=NCCNC(=O)c2nonc2N)c1O,-2,12,0,101*,0
Cc1nn(-c2ccccc2)c(C)c1C(=O)OCC(=O)N1CC(=O)Nc2ccccc21,-16,14,8,26,6
COC(=O)c1c(NC(=O)c2c(-c3ccccc3Cl)noc2C)sc2c1CCC2,-24,41*,-13,-117,2
Cc1cc(C)c(Nc2cc(S(=O)(=O)O)c(N)c3c2C(=O)c2ccccc2C3=O)c(C)c1,-3,6,2,40,-5
CC1OC2(OC1C)C(=O)Nc1ccccc12 (configuration not stated),-1,30,6,7,1
CCOc1ccc(N(CC(=O)Nc2ccc3c(c2)OCCO3)S(=O)(=O)c2c(C)noc2C)cc1,30,41*,19,3,21
O=C(N/N=C/c1cccc(F)c1)c1c(O)c2ccccc2[nH]c1=O,17,-4,-14,-25,45*
Cc1oc2cc(OC(=O)c3ccco3)ccc2c(=O)c1-c1nc2ccccc2n1C,8,13,19,-188,3
CCCCNC(=O)C1COc2ccccc2O1 (configuration not stated),-3,10,-1,15,2
O=C(O)CSCC(=O)NCc1cccc(C(F)(F)F)c1,1,0,-5,-21,40*
O=C1C[C@H]2[C@H](CO)[C@@H](OC(=O)c3ccc(-c4ccccc4)cc3)C[C@H]2O1,72*,10,17,12,19
CCC(=O)N1CCc2cc(S(=O)(=O)N3CCc4ccccc4C3)ccc21,-12,-1,-7,54*,-7
O=[N+]([O-])c1ccc(N2CCCC2)cc1NC1CC1,44*,9,9,34,12
CCOc1ccc(NC(=S)NCCCc2ccccc2)cc1,2,9,-2,-7,-4
COc1cccc(C(=O)OCCN2CCOCC2)c1,36,32,51*,17,-3
CCOCCCNS(=O)(=O)c1ccc(NC(=O)c2ccc(OC)c([N+](=O)[O-])c2)cc1,37,19,42*,16,12
C=CC#CC1(O)CC(C)N(C)CC1C (configuration not stated),46*,28,28,27,31
COC(=O)/C(=N\Nc1ccc(Cl)cc1)Sc1nnc(-c2ccc(OC)cc2)n1C,-5,5,6,5,-1
COc1ccccc1CNC(=O)c1ccc(N2CCOCC2)c([N+](=O)[O-])c1,2,4,-1,4,-4
NS(=O)(=O)c1ccc(CCNC(=O)COC(=O)/C=C/c2ccccc2Cl)cc1,-16,5,3,-6,6
Cc1ccc(N=C2NC(=O)/C(=C\c3ccsc3)S2)c(C)c1,-10,6,2,-20,-3
Cn1c(Cl)nc2c1c(=O)n(Cc1cccc(Br)c1)c(=O)n2C,34,12,14,1,104*
O=C(NCCOC(=O)C1COc2ccccc2O1)C1COc2ccccc2O1 (configuration not stated),46*,0,5,31,25
CNC(=S)N(CCc1c(C)[nH]c2ccc(C)cc12)Cc1ccco1,-7,9,5,-11,0
